# PglD DTNB = PglD (C. jejuni) enzyme inhibition; purified PglD enzyme, DTNB colorimetric CoA detection; inhibition, % at 12.5 µM; 360,000 tested, 0.098% active; AID 602405; in the data active = inhibition above about 16%, passing the limit was not always enough
# rRNA inh HTS = inhibits bacterial ribosomal RNA function over humanized ribosomes; 350,000 tested, 1.6% active; E. coli WT GFP vs humanized-ribosome RFP mutants, fluorescence, 24 h; hits give low values; DMSO median 0, no signal -100; AID 720706; GFP signal change (wild-type ribosome), % (test concentration not listed);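 active = significant combined selectivity score with lowered wild-type GFP, culture density cut under 30%, mutant RFP and density less affected; inactive = any of these conditions unmet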
# PGC1a acetyl inh = lowers PGC1a acetylation signal in U2OS cells. AlphaScreen anti-acetyl-lysine; with virally co-expressed GCN5 acetyltransferase. inhibition, % at 15.6 µM. 350,000 tested, 0.17% active. AID 651687;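 active = every replicate shows inhibition of at least 40%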
# Vif inh = blocks HIV Vif function | inhibition, % at 7.49 µM | 340,000 tested, 0.35% active | HEK293T cells, Vif self-association by quenched fluorescence, imaging, 24 h; in the data active = inhibition above about 50%, passing the limit was not always enough
# FGF22 binding = shifts melting point of recombinant human FGF22; activity (Tm shift, normalised), % at 9.99 µM; 340,000 tested, 1.5% active; recombinant FGF22 thermal shift, SYPRO orange fluorescence; percent of sucrose octasulfate shift, DMSO zero;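 active = mean Tm shift, scaled 0 neutral to 100 positive control, at about 1.3% or above, every replicate too, limit read from the data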
# Target sequence (Q9HCT0 whole entry, looked up): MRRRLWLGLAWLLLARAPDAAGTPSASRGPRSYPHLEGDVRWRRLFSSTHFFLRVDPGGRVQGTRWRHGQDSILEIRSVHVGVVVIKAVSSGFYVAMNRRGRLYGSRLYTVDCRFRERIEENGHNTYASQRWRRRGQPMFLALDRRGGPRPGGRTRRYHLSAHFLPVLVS
# Cneo AK release = causes C. neoformans cell lysis; lysis activity, % at 15 µM; 360,000 tested, 0.2% active; adenylate kinase release luminescence, 4 h; normalised: neutral wells 0, clomiphene wells 100;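 active = mean lysis activity across replicates of at least 80%, whatever share of replicates individually reach that level; inactive = mean lysis activity below 80%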
#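 Material: C. neoformans cells | Amount: Yeast cell density of 5 × 10^6 cells/mL | Medium: Fresh YPD growth medium | Dosing: Single dose | Times: Static 4 h at 37 °C with compound, 1 h detection | Detection: AK luminescence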
# Hits are given with their value; i = inactive; nt = no result shown. The list is not random: actives were taken first. Their share in the collection is about 2.9%.
SMILES,PglD DTNB,rRNA inh HTS,PGC1a acetyl inh,Vif inh,FGF22 binding,Cneo AK release
O=C(c1ccc(S(=O)(=O)NCc2ccco2)cc1)N1CCN(Cc2ccccc2)CC1,nt,i,nt,i,44,nt
CCOCCCNC(=S)NCCCNc1nc2ccc(C)cc2cc1C#N,nt,i,nt,nt,i,nt
C/C=C/c1ccc([C@@H]2[C@@H](CO)N3C(=O)CN(Cc4ccccc4)C[C@H]23)cc1,nt,i,i,nt,nt,nt
Cc1csc(NC(=O)c2cc(-c3ccncc3)nc3ccccc23)n1,nt,i,i,i,44,nt
Cc1ccc(-c2nn(CCC(=O)O)cc2/C=C\C(=O)c2ccc(Br)cc2)cc1,nt,i,nt,i,15,nt
COc1ccccc1CNC(=O)C[C@H]1CC[C@@H]2[C@H](COC[C@@H](O)CN2C(=O)Nc2ccc(F)cc2)O1,i,i,i,nt,i,i
CN(C)S(=O)(=O)c1ccc(C(=O)OCc2ccc([N+](=O)[O-])cc2)cc1,nt,i,nt,i,44.1,nt
CN(C)Cc1nc2ccccc2c(=O)n1Cc1nc(-c2cccc([N+](=O)[O-])c2)cs1,nt,-24,i,i,i,nt
O=C(C[C@H]1C[C@@H]2c3cc(NC(=O)Nc4ccccc4)ccc3O[C@@H]2[C@@H](CO)O1)NCc1cccc(F)c1,i,i,i,nt,i,i
Cc1noc(C)c1NC(=O)Nc1ccc2c(c1)CC(=O)N([C@@H](C)CO)C[C@H](C)[C@@H](CN(C)Cc1ccccc1)O2,i,i,nt,nt,i,i
CCOC(=O)N1CCC(NC(=O)c2cc3c(-c4cccc(OC)c4)nn(C)c3s2)CC1,i,nt,i,nt,nt,i
O=C(NCCc1c[nH]c2ccccc12)/C(=C/c1cccnc1)NC(=O)c1cccs1,nt,-28,i,i,i,nt
Cc1ccc(N2C(=O)CS/C2=C(\C(Cl)=C(Cl)Cl)[N+](=O)[O-])cc1,i,i,i,nt,i,i
COc1ccc(S(=O)(=O)Nc2ccc3c(c2)C(=O)N([C@H](C)CO)C[C@@H](C)[C@H](CN(C)C(=O)Nc2ccc(F)cc2)OCCCC[C@H](C)O3)cc1,i,i,i,nt,i,i
CCCCCc1cc(=O)oc2c(C(CCN3CCCC(C)C3)c3ccc(OC)cc3)c(OC)cc(OC)c12 (configuration not stated),i,-37,i,i,i,i
COc1ccccc1CC(NC(C)=O)C(=O)NC1CCN(C(=O)c2ccc([N+](=O)[O-])cc2)CC1 (configuration not stated),nt,i,nt,i,44,nt
Cc1nn(C)c(Cl)c1CN1CCCC(CO)(Cc2cccc(Cl)c2)C1 (configuration not stated),nt,i,nt,i,nt,nt
CCN(Cc1ccccc1)S(=O)(=O)c1ccc2c(c1)NC(=O)CS2,i,-35,i,i,i,i
COc1ccc(-c2[nH]ncc2CN(C)CC2CCCCO2)cc1F (configuration not stated),nt,i,i,i,43.0,nt
COc1cccc(CNC(=O)C[C@H]2C=C[C@@H](NS(=O)(=O)c3ccccc3OC)[C@H](CO)O2)c1,i,i,i,nt,i,i
C[C@H](CO)N1C[C@H](C)[C@H](CN(C)Cc2ccccc2)OCCCC[C@H](C)Oc2ccc(NS(=O)(=O)c3cccs3)cc2C1=O,i,i,i,nt,i,91
CCOC(=O)c1c(N)sc(C(O)(C(F)(F)F)C(F)(F)F)c1-c1ccc(OC)cc1OC,i,-27,i,i,i,i
CO[C@@H]1CN(C)C(=O)c2cc(NS(=O)(=O)c3ccc(Cl)cc3)ccc2OC[C@@H](C)N(C)C[C@H]1C,i,i,i,nt,nt,i
CCC(=O)N[C@H]1CC[C@@H](CC(=O)NCC2CCCCC2)O[C@@H]1CO,i,i,i,nt,i,i
O=C(NC1=NCCS1)c1ccc(Cl)c(S(=O)(=O)N2CCOCC2)c1,nt,i,i,i,43,nt
SMILES,PglD DTNB,rRNA inh HTS,PGC1a acetyl inh,Vif inh,FGF22 binding,Cneo AK release
COc1ccc(C[C@@H]2CCn3cc(nn3)COC[C@H](C)NC2=O)cc1,nt,i,nt,nt,nt,nt
CC(C)c1c(C(=O)N/N=C/c2cccnc2)nnn1-c1nonc1N,i,-20,i,i,i,i
O=C/C=C/c1ccc2c(c1)OCO2,nt,nt,nt,nt,i,i
O=C(CN1C(=O)/C(=C/c2ccc(F)cc2)SC1=S)N1CCN(CCc2ccccn2)CC1,i,-30,i,i,i,i
CC(C)NC(=O)Nc1ccc2c(c1)C(=O)N([C@@H](C)CO)C[C@@H](C)[C@@H](CN(C)S(=O)(=O)c1ccccc1)OCCCC[C@@H](C)O2,i,i,i,nt,i,i
FC(F)(F)c1ccccc1Cc1c(-c2ccccc2)nc2ccc(Br)cn12,i,-27,i,nt,i,i
C[C@@H]1CN([C@@H](C)CO)C(=O)c2cccc(NS(C)(=O)=O)c2O[C@@H]1CN(C)Cc1ccccc1,i,i,i,nt,i,i
CCC(CO)NCC#Cc1ccccc1 (configuration not stated),nt,i,nt,i,44,nt
C[C@@H]1CN([C@@H](C)CO)C(=O)c2cc(NC(=O)Cc3ccccc3)ccc2O[C@@H](C)CCCCO[C@H]1CN(C)Cc1ccc(C(F)(F)F)cc1,i,i,i,nt,i,i
O=C(c1ccncc1)N1C[C@@H]2[C@H](c3ccccc31)[C@@H](CO)N2C(=O)c1ccccn1,i,i,i,nt,i,i
CCC(=O)N[C@H]1C[C@@H]2O[C@H](CO)CC[C@@H]2O[C@@H]1CCc1ccc(-c2cccc(OC)c2)cc1,nt,nt,i,nt,nt,nt
CCN1C(=O)/C(=C/c2ccc(N3CCCC3)cc2)NC1=S,nt,nt,nt,61,nt,nt
C[C@H]1CCCCO[C@@H](CN(C)C(=O)Nc2ccc(C(F)(F)F)cc2)[C@@H](C)CN([C@@H](C)CO)C(=O)c2cc(NC(=O)Nc3ccc(C(F)(F)F)cc3)ccc2O1,i,i,i,nt,i,i
Cn1c(=O)c2c(ncn2Cc2ccc(Cl)cc2)n(C)c1=O,nt,i,i,i,44,nt
Cc1cc(C(=O)Nc2ccc3c(c2)C(=O)N(C)[C@@H]2CC[C@@H](CC(=O)N[C@@H](C)c4ccccc4)O[C@@H]2CO3)no1,i,i,i,nt,i,83
C/C(=N\NC(=O)COc1ccccc1-c1ccccc1)c1cccnc1,nt,-40,nt,i,i,nt
O=C(CN1c2ccccc2S(=O)(=O)c2ccccc21)NCc1ccc(F)cc1,i,-33,nt,i,i,i
COc1cccc(CN2CCN(Cc3cc4ccccc4[nH]3)CC2CCO)c1 (configuration not stated),nt,i,i,i,i,nt
CC(C)c1nnc(NC(=O)C2CCCCC2)s1,i,i,nt,i,i,i
O=C(CN1C(=O)C2C3C=CC(C3)C2C1=O)Nc1ccc2nccnc2c1 (configuration not stated),i,i,i,i,i,i
COc1ccc([C@H]2CC(=O)C=C(c3ccc4c(c3)OCCO4)C2)cc1,i,-21,i,i,i,i
Cc1ccc(/C(N)=N/OC(=O)c2cc(-c3ccccc3)nc3ccccc23)cc1,i,nt,nt,i,nt,i
CC1=CC(C)(C)NC(=S)N1c1ccc(C)cc1,i,nt,i,i,nt,i
O=[N+]([O-])c1cc(-c2cnc3ccccc3n2)ccc1Cl,nt,i,nt,i,44,nt

# Bioassay records: PubChem BioAssay, Broad Institute
